MsrA inhibitor = inhibitors of bovine MsrA. purified bovine MsrA, absorbance read-out. inhibition, % at 15.5 µM. actives 0.75% (n = 360,000);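 also: 0% = vehicle wells with enzyme and 100% = reference inhibitor wells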
Vif imaging = blocks HIV Vif function; AID 602346; inhibition, % at 7.49 µM; HEK293T cells, Vif self-association by quenched fluorescence, imaging, 24 h; actives 0.35% (n = 340,000); in the data active = inhibition above about 50%, passing the limit was not always enough
MsrA act = activates bovine MsrA enzyme; purified bovine MsrA, absorbance read-out; activation, % at 10.6 µM; actives 0.3% (n = 360,000); AID 602163; in the data active = activation above about 7.5%;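 also: 0% = vehicle and 100% = reference activator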
aDG glyco up = increases alpha dystroglycan glycosylation; activation, % at 10 µM; AID 624168; Pro5-aDG cells, alpha-DG glycosylation AlphaScreen (IIH6); 0% Pro5, 100% B10-LARGE cell signal; actives 0.22% (n = 360,000);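 active = activation of at least 8% versus controls, or a plate z-score of at least 8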;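 also: Pro5 are CHO cells carrying HIG-tagged alpha-DG that lacks glycosylation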
Glyco luc inh = N-linked glycosylation inhibition; D54 ERlucT glycosylation luciferase reporter, 24 h; percent of 100 nM tunicamycin response; reporter increase, % at 12.5 µM; actives 0.23% (n = 360,000); AID 588692;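 active = mean luciferase reporter signal, scaled so untreated is 0 and the glycosylation-blocking control 100, at or above a set limit in every replicate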;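 also: luciferase carries N-glycosylation sites so blocking glycosylation raises the light; 0% = median of neutral control wells and 100% = median of 100 nM tunicamycin wells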
UCH37 inh = human UCH37 deubiquitinating enzyme inhibition; Q9Y5K5; purified proteasome/UCH37, Ub-AMC cleavage fluorescence; inhibition, % (test concentration not listed); actives 0.33% (n = 330,000); AID 588478;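 active = mean inhibition over replicate wells above about 20%, limit read from the data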;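 also: 0% = compound-free wells with enzyme and 100% = wells lacking proteasome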
Target sequence (Q9Y5K5 whole entry, looked up): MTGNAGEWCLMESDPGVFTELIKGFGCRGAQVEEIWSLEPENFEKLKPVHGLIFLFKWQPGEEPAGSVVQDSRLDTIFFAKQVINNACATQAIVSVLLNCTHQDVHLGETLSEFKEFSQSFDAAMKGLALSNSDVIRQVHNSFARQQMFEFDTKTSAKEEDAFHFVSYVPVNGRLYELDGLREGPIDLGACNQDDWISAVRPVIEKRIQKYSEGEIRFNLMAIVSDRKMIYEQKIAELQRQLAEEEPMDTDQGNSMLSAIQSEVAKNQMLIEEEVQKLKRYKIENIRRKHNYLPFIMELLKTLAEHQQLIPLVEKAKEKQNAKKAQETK
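assay system = human UCH37 enzyme supplied as purified proteasome complex | amount = proteasome at 0.15 nM in the dispensed enzyme solution | schedule = 30 min compound-proteasome preincubation then 25 min substrate reaction, room temperature | measured by = fluorescence, ex 355 nm, em 460 nm | benchmarks = no-proteasome wells (full inhibition) and compound-free wells (no inhibition)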
MsrA inh confirm = bovine MsrA inhibition, confirmed; shares compounds with MsrA inhibitor; purified bovine MsrA, absorbance read-out; inhibition, % at 15.5 µM; actives 41% (n = 2,300); AID 651822;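 also: coupled to thioredoxin reductase with NADPH and selenocystamine and DMSO as substrate; 0% = vehicle only and 100% = full effect of reference inhibitor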
* hit, by the source's call; i = inactive; ? = inconclusive; . = no result shown. Rows were chosen to be rich in hits. Some 1.9% of all compounds tested hit in one or more screens of this group. Rule as the data show it, unless noted: active = inhibition above about 4.5%; inactive = the rest.

SMILES	MsrA inhibitor	Vif imaging	MsrA act	aDG glyco up	Glyco luc inh	UCH37 inh	MsrA inh confirm
COc1cc(/C=N/NC(=O)c2cccnc2)cc(Br)c1O	4.7*	-0.5	-10.4	-0.2	0.3	.	4.1
CC(C)NC(=O)/C(C#N)=C/c1ccc2c(c1)OCCO2	6.3*	.	-8.6	0.2	2.2	6.2	4.1
CN(c1ccc(OCC(=O)OCC(=O)Nc2ccccc2F)cc1)S(=O)(=O)c1cccs1	0.2	6.2	-4.2	-0.1	-0.3	2.4	.
CC(C)(C)C(Cn1cncn1)=NOC(=O)Nc1ccc(Cl)cc1	.	.	.	.	.	0.8	.
Cc1ccc(C=NNC(=O)Cn2nnc(N)n2)cc1	.	.	.	.	.	4.6	.
NC(=O)c1cc(S(=O)(=O)N2CCN(c3ccc([N+](=O)[O-])cc3)CC2)cs1	7.8*	2.1	-2.3	0.0	-3.4	10.9	4.8*
O=C(N/N=C/c1ccc(N2CCOCC2)cc1)c1ccncc1	5.0*	0.4	-3.2	-0.2	-0.5	.	5.0*
COc1ccc(S(=O)(=O)N(C)C[C@H]2OCCCC[C@@H](C)Oc3ccc(NC(=O)CCC(F)(F)F)cc3C(=O)N([C@H](C)CO)C[C@@H]2C)cc1	-0.6	-2.4	-1.5	0.0	0.1	.	.
CC(=O)/C(N=Nc1ccc(C(=O)O)cc1[N+](=O)[O-])=C(\C)O	3.7	?	-16.2	0.1	0.9	16.5	.
CC1(C)OC(=O)C(=NNc2ccccc2C(=O)O)C(=O)O1	4.9*	1.3	-4.6	0.0	0.6	11.9	2.4
CC(=NNC(=O)c1ccccc1)c1ccc(N2CCCCC2)cc1	.	.	.	.	.	-50.9	.
COc1cc2nn(-c3ccccc3N)nc2cc1OC	4.8*	-3.8	-1.8	0.3	-1.5	.	2.1
CCOC(=O)C(/C=C(\C#N)C(=O)OCC)=C(/N)N1CCN(c2ccc(OC)cc2)CC1	5.9*	-2.8	-9.1	-0.1	-1.3	8.7	8.2*
Cc1cc(C)n(C(=O)c2cc3sccc3[nH]2)n1	4.7*	14.8	-2.3	0.0	1.3	2.6	4.5
CC(=NN1CCN(c2ccccn2)CC1)c1cccc([N+](=O)[O-])c1	.	.	.	.	.	3.6	.
Cn1c(/C=N/Nc2nc3ccccc3[nH]2)nc2ccccc21	4.9*	-6.5	-1.0	-0.3	-8.1	.	5.0*
COCCCNc1nc2nonc2nc1N1CCN2CCCC2C1 (configuration not stated)	4.8*	12.4	-6.2	-0.1	1.4	8.1	3.4
CON=CNC(=O)c1ccc([N+](=O)[O-])c(CS(=O)(=O)c2ccc(Cl)cc2)c1	.	.	.	.	.	2.4	.
CNC(=O)C1CC(=O)N/C(=N/N=C(\C)c2cccs2)S1 (configuration not stated)	6.1*	3.6	1.2	-0.3	0.4	.	4.7*
O=C(N/N=C\c1ccc(O)c([N+](=O)[O-])c1)c1ccccc1-n1cccc1	6.6*	-3.5	-18.6	1.9	5.0	.	3.7
COc1ccc(/C=C/C(=O)C2(O)CCCCC2)cc1OC	5.3*	4.6	-5.9	1.2	1.5	1.9	3.6
O=C(C[n+]1cccc(C(=O)NN=Cc2cccc([N+](=O)[O-])c2)c1)c1ccccc1	.	.	.	.	.	5.1	.
COc1ccc(-c2cnnn2-c2ccc(NC(=O)/C=C/c3ccc(OC)c(OC)c3)cc2)cc1	0.8	-2.9	-4.0	0.2	0.8	-45.3	.
CCCCCNc1nc(NCCCO)c(C#N)c2c1CN(C)CC2	5.0*	1.1	-3.4	0.4	4.3	-27.6	1.1
Cc1ccc(N=c2c([N+](=O)[O-])nn(-c3ccccc3)n2O)c(C)c1	12.3*	-2.1	-10.1	-0.4	-0.6	0.1	15.0*
SMILES	MsrA inhibitor	Vif imaging	MsrA act	aDG glyco up	Glyco luc inh	UCH37 inh	MsrA inh confirm
Cc1ccc(/C=C(\C#N)C(=O)Nc2c(C)cccc2C)s1	7.1*	2.9	-4.3	-0.3	-2.1	6.4	6.1*
CC1(c2nnc(Cc3ccccc3)o2)CC(c2ccc(C#N)cc2)=NO1 (configuration not stated)	0.4	.	-10.7	0.3	-1.3	-0.7	.
COc1ccc(-c2nn(Cc3ccccc3)cc2C(=O)N2CCN(c3ccccn3)CC2)cc1OC	0.0	-1.4	-2.5	0.0	1.0	-3.1	.
COc1cc(/C=N/n2cnnc2-n2nc(C)cc2C)cc([N+](=O)[O-])c1O	5.2*	8.2	-5.4	-0.2	2.1	.	3.9
CO/N=C/C(C#N)=C/c1ccc(OC)c(OC)c1	5.1*	3.4	-3.6	0.8	-0.8	.	3.0
Fc1cccc(F)c1C=NN1CCOCC1	.	.	.	.	.	-1.7	.
O=C(N/N=C/c1ccc(N2CCOCC2)cc1)c1ccc(NS(=O)(=O)c2cccs2)cc1	6.8*	-0.3	-6.8	0.5	-0.5	.	6.4*
Cc1cc(C)nc(Nc2ccc(O)cc2)n1	1.3	.	0.3	-0.1	1.5	-1.3	.
CC1(C)CC(=O)C=C(Nc2ccc(C(=O)O)cc2)C1	7.0*	0.1	-3.7	0.0	1.8	13.7	3.3
Cc1ccc(S(=O)(=O)N=C(CSC(N)=O)Nc2ccccc2)cc1	.	.	.	.	.	2.5	.
COc1ccccc1Nc1nc(C)cc(C)c1C(N)=O	1.9	.	-0.7	0.1	2.9	-0.6	.
COc1cc2oc(-c3ccc(O)cc3)cc(=O)c2c(OC)c1O	7.1*	-3.6	-5.0	-0.3	18.5	.	3.3
C(=N\N=C\c1cccs1)/c1cccs1	5.1*	-12.2	-0.7	0.7	-3.8	.	4.7*
CCCCCCCNC(=O)C1(CC2CC(c3ccc(Cl)cc3)=NO2)CCN(C(=O)C2CCCC2)CC1 (configuration not stated)	0.8	27.7	-6.1	0.4	-1.4	-0.2	.
CCC(=NNC(=O)CCC(=O)Nc1ccccc1OC)c1ccccc1	.	.	.	.	.	0.7	.
N#Cc1ccccc1Cn1c(=O)n(Cc2ccc(C(=O)NCc3ccco3)cc2)c(=O)c2sccc21	1.6	8.0	-1.7	0.0	-4.7	5.5	.
CCN(CC)c1ccc(/C=N/n2c(C)cc(C)cc2=O)cc1	5.1*	-2.6	-6.3	-0.1	0.7	.	4.1
C/C(CCC(C)C)=N\Nc1ccc(S(N)(=O)=O)cc1[N+](=O)[O-]	10.3*	-2.9	-12.6	0.0	-1.4	.	7.8*
COc1cc(C(=O)NCC(=O)N/N=C/c2ccc(-c3cccc([N+](=O)[O-])c3)o2)cc(OC)c1OC	5.3*	-9.0	-1.7	0.1	2.4	.	3.3
Brc1ccccc1C=NNc1nc2ccccc2o1	.	.	.	.	.	-5.0	.
O=C(C1CCN(S(=O)(=O)c2cccnc2)CC1)N1CCN(c2ccccc2Cl)CC1	1.9	-1.0	-4.1	0.5	-2.0	2.7	.
O=C(NCc1cccnc1)c1ccc(=O)oc1	8.3*	5.8	-5.9	-0.2	-0.2	13.8	8.4*
O=c1cc(-c2ccc(O)cc2)oc2cc(O[C@@H]3O[C@H](CO)[C@@H](O)[C@H](O)[C@H]3O[C@@H]3OC[C@](O)(CO)[C@H]3O)cc(O)c12	5.3*	-3.7	-2.2	0.1	1.0	3.7	3.0
O=C(N/N=C/c1ccc2c(c1)OCO2)c1ccc(NS(=O)(=O)c2cccs2)cc1	5.7*	13.7	-7.7	-0.2	0.4	.	7.5*
CCC1S/C(=N/N=C/c2cccs2)NC1=O (configuration not stated)	6.2*	-1.8	-7.5	-0.1	-1.7	.	5.5*
N#Cc1c2ccccc2nc2ccccc12	7.0*	-7.6	-3.3	-0.1	13.2	-116.6	5.0*

Screening results as filed in PubChem BioAssay.
